Assay results: PMC4618194 (Nature chemical biology, 2015)
One block for each molecule: values may come before it.

Legend:
site IQ = conditions: without affecting energy metabolism; cited from earlier work
site IIIQo = conditions: cited from earlier work
[1] = Mitochondrial respiration; type: biochemical, rat
In short: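 Seahorse XF24 with 0.5–6 μg rat muscle mitochondrial protein per well, in MAS buffer with 0.3% BSA. Substrate: 5 mM succinate + 4 μM rotenone. State 2 measured with and without compound, then 5 mM ADP (state 3), then 1 μg/ml oligomycin (state 4o). Each compound tested at least three times per substrate.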

[2] = cited from earlier work
[3] = target: site IIIQo of mitochondrial complex III (Rattus norvegicus, UniProt P00159+P20788); experiment: Endpoint H2O2 production assays; type: biochemical; conditions: dose-response in two ΔΨm and six H2O2 endpoint assays
In short: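 Freshly isolated rat skeletal-muscle mitochondria, H2O2 read by Amplex UltraRed/HRP fluorescence. Site conditions: IIIQo, 0.5 or 5 mM succinate + 4 μM rotenone + 2.5 μM antimycin A; IQ, 5 mM succinate; IIF, 0.1 mM succinate + rotenone, antimycin A, 2 μM myxothiazol. Other assays: IF/matrix DH, glycerol phosphate (mGPDH), and two ΔΨm assays. 30-min endpoints normalised to DMSO and inhibitor controls, as % change.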

HIF-1α = experiment: Hypoxia-induced HIF-1α accumulation; type: cell-based, human; conditions: HEK-293 cells, 3.5 h hypoxia; 2 μM
In short: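 HEK-293 cells, 15,000/well, grown 48 h. Medium then swapped for medium pre-equilibrated overnight at 1% or atmospheric O2. Compounds, 100 μM CoCl2 or 2 μM myxothiazol were pre-equilibrated 1 h in that medium and added at the switch. 3.5 h at 1% O2. Cells rinsed in ice-cold PBS, lysed in Laemmli buffer, frozen −80°C. n = 3 biological replicates; one-way ANOVA.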

SMILES: O=[N+]([O-])c1ccc(Oc2ccc(S(=O)(=O)NC3CCCCC3)cc2)cc1 [CN-POBS]
Electron leak to O2 at site IQ (site IQ): suppresses

Selectivity for site IIIQo superoxide production [3]: not selective
SMILES: C/C1=C\C[C@]2(C)C(=O)C(O)=C([C@H](C)CO)[C@H]2C/C=C(\C)[C@@H](O)CC/C(C)=C/CC1 [Terpestacin]
Site IIIQo ROS production and hypoxic signaling (site IIIQo; without altering basal respiration): inhibited
Effect on mitochondrial respiration / oxidative phosphorylation ([1]; 10 – 30 μM, succinate plus rotenone): evidence of uncoupling and inhibition of oxidative phosphorylation
Effect on mitochondrial polarization [2]: depolarizes

SMILES: CCCCCC[C@H]1C(=O)O[C@H](C)[C@H](NC(=O)c2cccc(NC=O)c2O)C(=O)O[C@@H](C)[C@@H]1OC(=O)CC(C)C [antimycin A]
HIF-1α induction during hypoxia (site IIIQo): increased
ROS production during hypoxia (site IIIQo): increased

SMILES: CO/C(=C/C(N)=O)[C@H](C)[C@H](/C=C/c1csc(-c2csc([C@@H](C)/C=C/C=C/C(C)C)n2)n1)OC [myxothiazol]
HIF-1α induction during hypoxia (site IIIQo): blocked
ROS production during hypoxia (site IIIQo): decreased
Effect on mitochondrial respiration ([1]; 0.08 μM (5x IC50 against site IIIQo), succinate and rotenone): potent effect
Effect on HIF-1α stabilization (HIF-1α): prevented HIF-1α stabilization
